# High-throughput results (PubChem BioAssay)
# An excerpt weighted towards active compounds, which were near 2.2% of everything screened.
# Ba/F3 V617F tox: reduce viability of Ba/F3 cells dependent on JAK2V617F; 1.1% of 220,000 active; inhibition, % at 5.6 µM; Ba/F3 EpoR-JAK2V617F viability, ATP luminescence;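 active = inhibition above the campaign mean plus 3 SD over all tested compounds, cut at about 24% in these data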;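 note: cytokine-independent growth of Ba/F3 cells driven by EpoR plus mutant JAK2; 0% = DMSO-treated cells and 100% = JAK inhibitor I control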
# IEC-6 tox: kills IEC-6 intestinal cells in KLF5 counter-screen | IEC-6 cytotoxicity, luminescence viability | inhibition, % at 5 µM | 0.78% of 290,000 active; in the data active = inhibition above about 22%;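 note: 0% = plate median of test compound wells and 100% = cytotoxic reference compound wells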
# MT stabilizer: microtubule stabilization, imaging screen | % tubulin-high responders, % at 10 µM | HeLa tubulin immunostaining HCS, 24 h; share of cells brighter than vehicle mean+2SD | 0.83% of 200,000 active | AID 2205;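 active = plate Z-score above 3 for both tubulin-high and condensed-nucleus cell shares, with cell loss under 80%, at 10 µM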;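 note: anti alpha tubulin signal scored within the nucleus-defined area of each cell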
# bCat nuc transl: modulators of beta-catenin nuclear translocation | 0.3% of 190,000 active | AID 1665 | nuclear translocation activity, % at 5 µM | HeLa beta-catenin nuclear translocation, immunofluorescence imaging;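 active = nuclear translocation activity above 50% at 5 µM, with a well cell count of 50 or more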;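 note: per-cell ratio of nuclear to cytoplasmic median beta-catenin stain intensity; plate controls were DMSO negative control for no effect and GSK-3 inhibitor IX positive control for full effect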
#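 Assay system: human HeLa cells, native beta-catenin; doses: 5 µM primary, 0.02–20 µM confirmation; incubation: compound treatment 24 h, 37°C, 5% CO2; technique: fluorescence imaging of beta-catenin antibody stain plus DAPI; measure: % activation, nuclear-to-cytoplasmic median beta-catenin signal ratio per cell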
# APP transl inh: APP translation inhibition; SH-SY5Y APP 5'UTR-luciferase reporter, luminescence; inhibition, % at 2 µM; 0.82% of 190,000 active;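 active = inhibition above a set limit, derived from the sample mean plus 3 SD, cut at about 45% in these data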
# BaF3 parental: parental Ba/F3 viability inhibition as JAK2V617F counter-screen; CellTiter-Glo ATP luminescence; inhibition, % at 5.6 µM; 1.1% of 220,000 active;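 active = inhibition above a per-campaign cutoff, the mean inhibition of all tested compounds plus 3 SD, cut at about 27% in these data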;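 note: 0% = DMSO wells and 100% = JAK Inhibitor I control wells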
# The depositor's hits bear a star; x = not tested or not shown.
SMILES,Ba/F3 V617F tox,IEC-6 tox,MT stabilizer,bCat nuc transl,APP transl inh,BaF3 parental
Nc1c2c(=O)oc(-c3ccccc3)cc2nn1-c1ccccc1,3.1,7.7,28.6*,x,-149.7,4.7
Cc1oc2ccc(OS(C)(=O)=O)cc2c1C(=O)OC(C)C,42.4*,-12.3,4.8,x,-24.6,85.2*
COc1ccc(/C=C/c2cccc[n+]2C)c(O)c1,x,2.7,x,x,x,x
COc1ccc(C2=NOC(C(=O)NCc3ccccc3)C2)cc1 (stereo not given),3.3,27.1*,6.8,153.7*,30.1,3.1
COCCC(=O)N1CCC(C(=O)Nc2ccc(Oc3ccccc3)nc2)CC1,x,-3.5,x,x,x,x
Cc1ccc(F)c(CNC(=O)C2CCC(=O)N(Cc3ccccn3)C2)c1F (stereo not given),x,3.2,x,x,x,x
Cc1ccc(OCc2cc(C(=O)N(C)Cc3cc(C4CC4)n[nH]3)no2)cc1C,x,2.0,x,x,x,x
COc1ccc(N2CCN(C(C)C(=O)N3CCc4ccccc43)CC2)cc1 (stereo not given),x,5.5,x,x,x,x
COc1ccc(CCNc2ncnc3c2oc2ccccc23)cc1OC,51.3*,18.3,1.4,-0.6,12.2,62.2*
CCC(=O)N1CCc2cc(S(=O)(=O)NCCc3ccc(S(N)(=O)=O)cc3)ccc21,x,-0.3,x,x,x,x
O=C(C1=C[C@@H](c2ccccc2)C[C@@H](OCc2ccc(CO)cc2)O1)N1CCN(Cc2ccc3c(c2)OCO3)CC1,-2.0,5.6,13.1*,14.1,12.3,-1.5
CCOC(=O)N1CCN(Cc2ccccc2Cl)CC1,1.2,1.8,2.6,-0.7,-15.3,1.3
CCOc1cc(-c2cc(-c3ccc(C)o3)nc(N)c2C#N)ccc1O,-0.5,6.1,21.0,54.9*,12.0,4.5
CCCn1c2c(c(O)c(C(=O)Nc3nc4ccccc4s3)c1=O)CCCC2,4.9,5.0,1.8,0.8,-6.1,81.1*
O=C(COc1ccc(Cl)cc1)Nc1ccc(N2CCN(C(=O)c3ccco3)CC2)cc1,0.2,-1.5,1.7,1.1,8.8,5.5
Cc1cc(-n2c(C)cc(C(=O)CSc3ncnc4ccccc34)c2C)no1,43.8*,4.7,2.5,0.6,3.6,51.1*
Cn1c(=NC(=O)c2ccccc2[N+](=O)[O-])sc2cccc(F)c21,0.0,0.0,x,0.1,x,0.3
CCOc1ccccc1NC(=O)C1CCCN(S(=O)(=O)c2c(C)[nH]c(=O)[nH]c2=O)C1 (stereo not given),4.2,0.8,1.5,-3.2,45.4*,6.0
CCC(=O)NC(c1ccccc1OC)c1ccc2cccnc2c1O (stereo not given),60.7*,19.1,1.3,-3.3,88.8*,68.2*
Cc1csc2nc(SCC(=O)Nc3ccccc3F)[nH]c(=O)c12,x,21.1,x,x,x,x
Cc1ccc(C)c(N(CC(=O)NCc2ccco2)C(=O)CNS(=O)(=O)c2ccccc2)c1,x,-5.3,x,x,x,x
COc1ccc(OCC(=O)OCC(=O)NCc2ccc(F)cc2)cc1,-4.8,0.0,2.2,-0.3,64.5*,1.5
c1ccc(Cc2cc[n+](Cc3ccccn3)cc2)cc1,57.1*,2.4,x,0.7,x,64.8*
CN1/C(=C\C(=O)Nc2cccnc2)c2ccccc2CC1(C)C,-2.4,-2.5,3.8,-1.6,-5.2,35.7*
CCOC(=O)C1CCN(C(=O)CNC(=O)c2nn(-c3ccc(OC)cc3)c(=O)c3ccccc23)CC1,x,0.3,x,x,x,x
SMILES,Ba/F3 V617F tox,IEC-6 tox,MT stabilizer,bCat nuc transl,APP transl inh,BaF3 parental
CCOC(=O)c1[nH]c(C)c(C(=O)OCC)c1C,-1.1,-0.2,3.5,x,-18.8,-4.8
O=C(CN(C(=O)CNC(=O)c1ccco1)c1ccc(F)cc1)NC1CCCC1,x,4.3,x,x,x,x
Cc1ccc(C(=O)Cn2c(C(=O)O)cc3ccccc32)cc1,x,-0.8,x,x,x,x
CN(C)CCCNc1ncc(C(F)(F)F)cc1Cl,-3.0,5.8,13.7*,-4.0,2.3,0.3
O=[N+]([O-])c1ccc(Sc2nc3ccccc3o2)c([N+](=O)[O-])c1,21.6,0.3,1.5,x,62.8*,9.9
Cc1sc2nc(SCc3ccccc3)n(Cc3ccco3)c(=O)c2c1C,-3.8,0.9,3.0,-0.5,-8.5,0.5
Cc1ccc(C(=O)C[n+]2ccc(Cc3ccccc3)cc2)cc1,2.2,-2.9,8.6,-1.9,-12.3,12.4
CCc1ccc(NC(=O)C[n+]2cc(-c3ccc(C)cc3)n3c2CCC3)cc1,18.7,-2.0,x,-0.1,x,18.2
Cc1cc(C)c(S(=O)(=O)c2ccc(Cl)cc2C)c(Cl)n1,-4.2,0.2,1.5,-3.1,-21.6,1.7
NS(=O)(=O)c1ccc(CCNc2ncnc3sccc23)cc1,33.1*,0.6,5.4,-5.3,17.3,43.0*
COc1ccc(OC)c(C2=Nn3c(nnc3-c3cc(OC)c(OC)c(OC)c3)SC2)c1,3.4,1.1,1.6,-2.1,2.9,7.9
Cc1cc(C(=O)NN=C2CCCCC2)c2ccccc2n1,0.4,3.2,4.7,-1.2,79.5*,0.2
Cc1c(S(=O)(=O)N2CCN(c3ccc(F)cc3)CC2)c(=O)n(C)c(=O)n1C,x,4.9,x,x,x,x
COc1ccc(/C=N/n2cnn(Cc3ccccc3Cl)c2=S)cc1,-2.1,-4.1,6.4,-1.1,80.4*,2.2
COc1ccc(C(=O)Nc2nnc(Cc3cccs3)s2)cc1OC,39.1*,3.8,3.6,-0.4,-0.4,41.3*
CN(C)/C=N/C1=C(C#N)C(c2cccs2)c2ccc3ccccc3c2O1 (stereo not given),3.2,4.7,16.5*,-5.5,92.3*,12.5
Cc1ccc(-c2c[n+](CC(=O)N3c4ccccc4Sc4ccccc43)c3n2CCC3)cc1,1.1,1.0,2.6,0.0,-13.5,6.6
Cc1cccc(OCCCC(=O)NC2CCCCC2)c1,x,0.9,x,x,x,x
COc1cc(/C=N/NC(N)=S)ccc1OC(=O)c1ccc(C)cc1,-1.3,-1.8,3.0,3.3,-6.4,1.9
Cc1sc2ncnc(NCCc3ccc(S(N)(=O)=O)cc3)c2c1C,50.7*,18.1,2.4,2.8,8.1,58.0*
O=C(Cn1ncnn1)OCc1ccccc1Cl,-2.6,-3.5,3.0,2.2,67.7*,0.3
CCC(=O)NC(c1ccc(OC)cc1)c1cc(Cl)c2cccnc2c1O (stereo not given),-2.1,2.2,1.6,-0.2,64.5*,-0.8
Cc1nc(CSc2ccc(Br)cc2)cs1,x,-2.0,x,x,x,x
CC1CCCCN1S(=O)(=O)c1ccc(S(=O)(=O)N(Cc2ccccc2)Cc2ccco2)cc1 (stereo not given),-3.2,1.7,1.3,-2.4,57.9*,4.3
Cc1ccc(N2C(N)=NC(N)=NC2(C)C)c(C)c1,87.2*,-2.3,3.3,0.7,-3.4,99.5*
c1ccc(-c2nnc(-c3ccccn3)nc2NC2CCCCC2)cc1,63.8*,18.6,7.8,1.6,76.7*,94.5*
COc1ccccc1N1CCN(C(=O)c2oc3ccc(Br)cc3c2C)CC1,1.2,-0.7,14.7*,22.6,23.5,4.3
Cc1ccc(C(=O)CSc2nc3ccccc3c(=O)[nH]2)cc1,-2.2,14.2,1.3,x,-23.6,0.2
COc1ccc(C(=O)N2CCc3ccc(NC(=O)c4ccccn4)cc3C2)cc1F,x,6.2,x,x,x,x
O=S(=O)(NCC1CCCO1)c1ccc(-c2ccc(S(=O)(=O)NCC3CCCO3)cc2)cc1 (stereo not given),52.4*,3.1,2.4,1.4,6.3,80.0*
